Results on nine compounds are retold here after ChEMBL document CHEMBL2331219, “Synthesis and anti-Candida activity of novel 2-hydrazino-1,3-thiazole derivatives” (Bioorg Med Chem Lett, 2013).

In brackets after ≈: the same amount, converted by molar mass.

In general, MIC refers to the smallest concentration in the dilution series that meets the test's criterion for growth inhibition.

Data set [1] concerns Candida parapsilosis. The data set is described as follows: Antifungal activity against anidulafungin-resistant Candida parapsilosis isolate 22019 assessed as growth inhibition after 24 to 48 hrs by CLSI microbroth dilution method. The format is functional. Conditions: Lodderomyces parapsilosis. An outline of the steps: (§1)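 Microbroth dilution per CLSI M27-A3. Isolates subcultured for purity, incubated at 35 °C; five colonies >1 mm suspended in saline, adjusted to 0.5 × 10³ to 2.5 × 10³ in RPMI 1640 buffered to pH 7.0 with 0.165 M MOPS. Compounds diluted in RPMI to final […]. Read visually after 24 h and 48 h at 35 °C; MIC judged by turbidity against drug-free growth control.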
In general terms: Dilution methods test growth across graded concentrations, often in twofold steps.

Data set [2] relates to Candida parapsilosis. The data set is described as follows: Antifungal activity against anidulafungin-resistant Candida parapsilosis ANF8 assessed as growth inhibition after 24 to 48 hrs by CLSI microbroth dilution method. The format is functional. The following applies: Lodderomyces parapsilosis. A digest of the protocol:
as §1

The subject of data set [3] is Nakaseomyces glabratus. The data set is described as follows: Antifungal activity against fluconazole-resistant Candida glabrata isolate 6258 assessed as growth inhibition after 24 to 48 hrs by CLSI microbroth dilution method. The format is functional. A digest of the protocol:
as §1

For data set [4], the system named is Nakaseomyces glabratus. In words: Antifungal activity against voriconazole-resistant Candida glabrata clinical isolate 730 assessed as growth inhibition after 24 to 48 hrs by CLSI microbroth dilution method. It counts as functional. An outline of the steps: as §1
In data set [5] the test system is Nakaseomyces glabratus. In words: Antifungal activity against voriconazole-resistant Candida glabrata clinical isolate 724 assessed as growth inhibition after 24 to 48 hrs by CLSI microbroth dilution method. It counts as functional. An outline of the steps:
as §1

Data set [6] deals with Candida albicans. The data set is described as follows: Antifungal activity against azole-resistant Candida albicans clinical isolate 7.O.A assessed as growth inhibition after 24 to 48 hrs by CLSI microbroth dilution method. It counts as functional. An outline of the steps:
as §1

In data set [7] the test system is Candida albicans. In words: Antifungal activity against fluconazole-resistant Candida albicans clinical isolate 5.O.A assessed as growth inhibition after 24 to 48 hrs by CLSI microbroth dilution method. It counts as functional. A digest of the protocol:
as §1

Data set [8] concerns Candida albicans. In words: Antifungal activity against caspofungin-resistant Candida albicans assessed as growth inhibition after 24 to 48 hrs by CLSI microbroth dilution method.
A short description of data set [9]: Cytotoxicity against mouse NIH/3T3 cells assessed as cell viability at 62.5 ug/mL after 24 hrs by MTT assay relative to control. The following applies: read-out: Activity. It counts as cell-based, NIH3T3. A digest of the protocol:
(§2)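 NIH/3T3 fibroblasts kept in DMEM with 10% fetal calf serum, penicillin/streptomycin, 37 °C, 5% CO2. Cells seeded at 2 × 10⁴ cells/mL, grown 24 h, then given compound (DMSO stock diluted in medium, final DMSO <0.1%) for 24 h. MTT at 0.5 mg/mL final added for 4 h, formazan dissolved in DMSO, absorbance read at 540 nm. Triplicate wells, mean ± SD, assay run twice.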
A general note: Tetrazolium assays rely on reduction of a dye to a coloured formazan, in cell work by metabolically active cells.

Data set [10] in a line: Cytotoxicity against mouse NIH/3T3 cells assessed as cell viability at 31.3 ug/mL after 24 hrs by MTT assay relative to control. The format is cell-based, NIH3T3. Conditions: read-out: Activity. A digest of the protocol:
as §2

The nature of data set [11]: Cytotoxicity against mouse NIH/3T3 cells assessed as cell viability at 1 ug/mL after 24 hrs by MTT assay relative to control. It counts as cell-based, NIH3T3. The following applies: read-out: Activity. An outline of the steps: as §2
Data set [12] in a line: Cytotoxicity against mouse NIH/3T3 cells assessed as cell viability at 0.5 ug/mL after 24 hrs by MTT assay relative to control. It counts as cell-based, NIH3T3. Conditions: read-out: Activity. A digest of the protocol: as §2

Turning to `C/C(=N\Nc1nc([C@@H]2CCCN2C(=O)OCc2ccccc2)cs1)c1ccc2c(c1)CCC2`, the MIC in data set [1], in data set [2], in [3], in data set [4], in data set [5] and in data set [6] was > 16 mg/L throughout. Further, the minimum inhibitory concentration (MIC) in [7] and in [8] was > 16 mg/L throughout.

With `COc1ccc(O)c(-c2csc(N/N=C/c3ccc4c(c3)OCO4)n2)c1`, the MIC in [1], in data set [2], in data set [3], in data set [4], in data set [5] and in [6] was > 16 mg/L in each case. Moreover, the MIC in data set [7] and in [8] was > 16 mg/L each time.

With `COc1ccc(O)c(-c2csc(NN=C3CCCCC3)n2)c1`, the MIC in data set [1] was 16 mg/L (≈ 50.4 µM); in data set [2], > 16 mg/L; in [3], 16 mg/L (≈ 50.4 µM); in data set [4], 8 mg/L (≈ 25.2 µM); in [5], > 16 mg/L; in [6], > 16 mg/L. The MIC in data set [7] and in data set [8] was > 16 mg/L in each case.

As to `COc1ccc(O)c(-c2csc(N/N=C/c3ccc4ccccc4c3)n2)c1`, the viability at 24 h, 62.5 ug/mL in data set [9] amounted to 52.7%. In addition, the viability at 24 h, 31.3 ug/mL in [10] came out at 45.3%. Further, in data set [11], the viability at 24 h, 1 ug/mL amounted to 69.2%. The viability at 24 h, 0.5 ug/mL in [12] is 83.7%. Besides, the MIC was > 16 mg/L in [1]; > 16 mg/L in data set [2]; > 16 mg/L in [3]; > 16 mg/L in data set [4]; > 16 mg/L in [5]; 2 mg/L (≈ 5.33 µM) in [6]. Also, the MIC in data set [7] and in data set [8] was > 16 mg/L each time.

On to `COc1ccc(O)c(-c2csc(N/N=C/c3c[nH]c4ccccc34)n2)c1`, for which, in data set [9], the viability at 24 h, 62.5 ug/mL stood at 50.2%. In addition, the viability at 24 h, 31.3 ug/mL in data set [10] was found to be 70.6%. In addition, the viability at 24 h, 1 ug/mL in data set [11] came out at 80.6%. In addition, the viability at 24 h, 0.5 ug/mL in data set [12] is 91.9%. The MIC in data set [1] is > 16 mg/L; in data set [2] it was 0.25 mg/L (≈ 0.686 µM); in data set [3] it was > 16 mg/L; in data set [4] it was 0.5 mg/L (≈ 1.37 µM); in data set [5], > 16 mg/L; in [6] it was 0.5 mg/L (≈ 1.37 µM). The MIC in data set [7] came out at 0.25 mg/L (≈ 0.686 µM); in data set [8], 2 mg/L (≈ 5.49 µM).

As to `COc1ccc(O)c(-c2csc(N/N=C/c3cnc4ccccn34)n2)c1`, the MIC in data set [1], in data set [2], in [3], in data set [4], in data set [5] and in data set [6] was > 16 mg/L in each case. For the same compound, the MIC in [7] and in [8] was > 16 mg/L throughout.

As to `COc1ccc(O)c(-c2csc(N/N=C/c3cc4ccccc4o3)n2)c1`, the minimal inhibitory concentration (MIC) in [1], in data set [2], in data set [3], in data set [4], in data set [5] and in [6] was > 16 mg/L each time. Moreover, the MIC in data set [7] and in data set [8] was > 16 mg/L in each case.

For the compound `COc1ccc(O)c(-c2csc(N/N=C/c3cc[nH]c3)n2)c1`, the MIC is 16 mg/L (≈ 50.9 µM) in [1]; > 16 mg/L in data set [2]; > 16 mg/L in data set [3]; 16 mg/L (≈ 50.9 µM) in data set [4]; 8 mg/L (≈ 25.4 µM) in data set [5]; > 16 mg/L in [6]. The MIC in [7] and in data set [8] was 16 mg/L (≈ 50.9 µM) each time.

Regarding `COc1ccc(O)c(-c2csc(N/N=C/c3ccco3)n2)c1`, the MIC in [1], in [2], in [3], in data set [4], in data set [5] and in [6] was > 16 mg/L in each case. Further, the MIC in data set [7] and in data set [8] was > 16 mg/L in each case.
